Assay results reported in ChEMBL document CHEMBL1926584, “Pterocarpanquinones, aza-pterocarpanquinone and derivatives: synthesis, antineoplasic activity on human malignant cell lines and antileishmanial activity on Leishmania amazonensis” (Bioorg Med Chem, 2011).

Legend:
MDA-MB-435 [1] = assay: Antineoplastic activity against human MDA-MB-435 cells after 72 hrs by MTT assay; type: functional, cell-based; details: MDA-MB-435, 72 h
How it was run: (§1)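 Tumour lines kept in RPMI 1640 with 10% FBS, 2 mM glutamine, penicillin/streptomycin, 37 °C, 5% CO2. Seeded at 10^5 cells/mL (adherent) or 3×10^5 cells/mL (leukemia). Compounds 0.1–25 µg/mL in DMSO 1%, 72 h. Vehicle controls got equal DMSO. MTT 0.5 mg/mL for 3 h, formazan dissolved in DMSO, absorbance at 595 nm. Doxorubicin 0.01–5 µg/mL as positive control.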

HL-60 = assay: Antineoplastic activity against human HL60 cells after 72 hrs by MTT assay; type: functional, cell-based; details: HL-60, 72 h; how it was run: as §1
K562 = assay: Antineoplastic activity against human K562 cells after 72 hrs by MTT assay; type: functional, cell-based; details: K562, 72 h; how it was run: as §1
SF-295 = assay: Antineoplastic activity against human SF295 cells after 72 hrs by MTT assay; type: functional, cell-based; details: SF-295, 72 h; how it was run: as §1
HCT-8 = assay: Antineoplastic activity against human HCT8 cells after 72 hrs by MTT assay; type: functional, cell-based; details: HCT-8, 72 h; how it was run: as §1
PBMC [2] = assay: Selectivity index, ratio of IC50 for PHA activated human PBMC cells to IC50 for human SF295 cells; type: functional
Leishmania amazonensis [3] = assay: Antileishmanial activity against Leishmania amazonensis promastigotes after 72 hrs by MTT assay; type: functional, organism-based
How it was run: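 Promastigotes grown at 26 °C in Schneider's medium with 10% FBS. Inoculum 1.0×10^6/ml, compounds 0–20 µM, 72 h at 26 °C. MTT (5 mg/mL solution) added for 2 h, then DMSO, OD at 570 nm. Pentamidine isethionate as reference. Experiments repeated at least three times; IC50 derived by software fitting.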

Leishmania amazonensis [4] = assay: Antileishmanial activity against Leishmania amazonensis amastigotes infected in BALB/c mouse peritoneal macrophages after 72 hrs by microscopy; type: functional, organism-based
How it was run: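 Resident BALB/c peritoneal macrophages in RPMI, 2×10^6/mL, 1 h at 37 °C, 5% CO2. Infected with stationary-phase promastigotes at 3:1 parasite/macrophage for 3 h, then washed with PBS. Compounds 0–20 µM in duplicate for 72 h. Hematological stain and light microscopy, amastigotes counted in ≥100 macrophages. Pentamidine reference. Repeated at least three times.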

PBMC [5] = assay: Cytotoxicity against PHA activated human PBMC cells after 72 hrs by MTT assay; type: cell-based
How it was run: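 PBMC isolated from heparinized blood of healthy non-smoking donors (drug-free ≥15 days) by Ficoll-Hypaque density-gradient centrifugation. Plated at 3×10^5 cells/mL in RPMI 1640 with 20% FBS, glutamine and antibiotics, 37 °C, 5% CO2. Phytohemagglutinin (3%) added at start. After 24 h, compounds 0.1–25 µg/mL in DMSO 1% added for 72 h. MTT read-out at 595 nm.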

PBMC [6] = assay: Selectivity index, ratio of IC50 for PHA activated human PBMC cells to IC50 for human HL60 cells; type: functional
PBMC [7] = assay: Selectivity index, ratio of IC50 for PHA activated human PBMC cells to IC50 for human HCT8 cells; type: functional
J774 = assay: Cytotoxicity against mouse J774 cells after 72 hrs by MTT assay; type: cell-based; details: J774, 72 h
How it was run: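 J774 murine macrophages (2×10^6 in 200 µL) incubated with a range of compound concentrations for 72 h at 37 °C/5% CO2. Viability by MTT. Pentamidine isethionate as reference. Experiments repeated at least three times.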

PBMC [8] = assay: Selectivity index, ratio of IC50 for PHA activated human PBMC cells to IC50 for human MDA-MB-435 cells; type: functional
PBMC [9] = assay: Selectivity index, ratio of IC50 for PHA activated human PBMC cells to IC50 for human K562 cells; type: functional
MDA-MB-435 [10] = assay: Ratio of doxorubicin IC50 to compound IC50 for human MDA-MB-435 cells; type: functional

IC50 (MDA-MB-435 [1]) [µM]	IC50 (HL-60) [µM]	IC50 (K562) [µM]	IC50 (HCT-8) [µM]	IC50 (Leishmania amazonensis [4]) [µM]	Structure (SMILES)	IC50 (SF-295) [µM]	Ratio IC50 (PBMC [2])	IC50 (Leishmania amazonensis [3]) [µM]	IC50 (PBMC [5]) [µM]	Ratio IC50 (PBMC [6])	Ratio IC50 (PBMC [7])	IC50 (J774) [µM]	Ratio IC50 (PBMC [8])	Ratio IC50 (PBMC [9])	Ratio IC50 (MDA-MB-435 [10])
5	6.1	6.4	9	–	Cc1ccc(S(=O)(=O)N2c3ccccc3[C@H]3COc4ccccc4[C@H]32)cc1	31.5	–	–	–	–	–	–	–	–	–
11.4	3.5	3.3	10.4	> 20	COc1ccc2c(c1)O[C@@H]1C3=C(OC[C@H]21)C(=O)c1ccccc1C3=O (racemic)	17.7	0.44	2.85	7.8	2.22	0.75	49.5	0.68	9.4	–
10.7	3	13.5	6	1.25	COc1cc(C=O)cc2c1O[C@@H]1C3=C(OC[C@H]21)C(=O)c1ccccc1C3=O (racemic)	7.4	0.8	1.27	6	2	1	18	0.56	–	–
30.8	17.4	13.5	21.2	–	COc1c2c(c(OC)c3ccccc13)[C@H]1Oc3ccccc3[C@H]1CO2 (racemic)	22.4	–	–	–	–	–	–	–	–	–
–	0.04	1.67	–	–	COc1cccc2c1C(=O)c1c(O)c3c(c(O)c1C2=O)C[C@@](O)(C(=O)CO)C[C@@H]3O[C@H]1C[C@H](N)[C@H](O)[C@H](C)O1 [DOXORUBICIN]	–	–	–	–	–	–	–	–	–	–

Second part, the compound before the results:

Structure (SMILES)	IC50 (MDA-MB-435 [1]) [µM]	IC50 (HL-60) [µM]	IC50 (K562) [µM]	IC50 (HCT-8) [µM]	IC50 (Leishmania amazonensis [4]) [µM]	IC50 (SF-295) [µM]	Ratio IC50 (PBMC [2])	IC50 (Leishmania amazonensis [3]) [µM]	IC50 (PBMC [5]) [µM]	Ratio IC50 (PBMC [6])	Ratio IC50 (PBMC [7])	IC50 (J774) [µM]	Ratio IC50 (PBMC [8])	Ratio IC50 (PBMC [9])	Ratio IC50 (MDA-MB-435 [10])
c1ccc2c(c1)O[C@@H]1c3ccccc3OC[C@H]21	> 112	> 112	> 112	> 112	–	> 112	–	–	–	–	–	–	–	–	–
c1ccc2c(c1)CC[C@@H]1c3ccccc3O[C@H]21	> 112	> 112	> 112	> 112	–	> 112	–	–	–	–	–	–	–	–	–
Cc1ccc(S(=O)(=O)N2c3ccccc3[C@H]3CCc4ccccc4[C@H]32)cc1	0.5	1	1.9	3	2.15	> 62.5	0.11	4.85	7.2	7.2	2.4	23	14.4	–	–
O=C1C2=C(OCC=C2)C(=O)c2ccccc21	1.8	0.5	–	2.8	–	2.3	0.6	–	< 1.4	2.8	0.5	–	0.78	–	–
COC(=O)c1ccc2c(c1)[C@H]1COC3=C(C(=O)c4ccccc4C3=O)[C@H]1O2 (racemic)	> 13	4.1	8	> 13	0.5	> 13	–	2.8	–	–	–	22.5	–	–	–
Cc1ccc(S(=O)(=O)N2c3ccccc3[C@H]3COC4=C(C(=O)c5ccccc5C4=O)[C@H]32)cc1 (racemic)	0.4	7.4	5.5	0.6	> 20	3.9	5.92	15	23	3.12	38.5	> 100	57.7	4.33	2
COc1c2c(c(OC)c3ccccc13)[C@@H]1[C@H](CO2)c2ccccc2N1S(=O)(=O)c1ccc(C)cc1 (racemic)	> 51	> 51	46.7	> 51	–	> 51	–	–	–	–	–	–	–	–	–
O=C1C2=C(C(=O)c3ccccc31)[C@H]1Oc3ccc([N+](=O)[O-])cc3[C@H]1CO2 (racemic)	17.4	6.3	–	8.3	1.85	8.9	0.96	1.07	8.6	1.36	1.06	12.1	0.49	–	–
O=C1C2=C(C(=O)c3ccccc31)[C@H]1Oc3ccccc3[C@H]1CO2 (racemic) [PTEROCARPANQUINONE]	2.3	1.3	–	2.6	1.45	3.6	5.5	1.73	> 20	15.4	7.7	18.5	8.7	12	0.42
N=C(N)c1ccc(OCCCCCOc2ccc(C(=N)N)cc2)cc1 [PENTAMIDINE]	–	–	–	–	1.5	–	–	2.2	–	–	–	70	–	–	–
